{"data": "Experimental data from different studies", "target": "Mitogen-activated protein kinase 3 (MAPK3, Homo sapiens, UniProt P27361)", "note": "Protocols differ between the studies behind these lines."}
{"SMILES": "Cn1c2c(Cl)c(Cl)ccc2c2cc(N)[nH]c(=O)c21", "read-out": "thermal stability", "technique": "DSF", "concentration": "10 µM", "quantity": "ΔTm", "value": "-0.4 °C"}
{"SMILES": "CCN1CCN(Cc2ccc(NC(=O)c3ccc(C)c(Oc4ccnc5[nH]ccc45)c3)cc2C(F)(F)F)CC1", "read-out": "target engagement in cells", "mode": "inhibitor", "technique": "chemoproteomics", "cells": "A-375", "concentration": "50 nM", "quantity": "inhibition", "value": "-24.5%"}
{"SMILES": "CC1(C)NC(=O)c2[nH]c3c(Cl)c(Cl)ccc3c2C1C#N (stereo not shown)", "read-out": "thermal stability", "technique": "DSF", "concentration": "10 µM", "quantity": "ΔTm", "value": "0.2 °C"}
{"SMILES": "O=C1NC(=O)c2cc(Nc3ccc(F)cc3)c(Nc3ccc(F)cc3)cc21", "read-out": "cell-free assay", "concentration": "0.5 µM", "quantity": "remaining signal", "value": "86.1%"}
{"SMILES": "CNc1cccc2cc(C(=O)Nc3ccc(C(=O)O)cc3)c(=O)[nH]c12", "read-out": "enzyme activity", "mode": "inhibitor", "concentration": "10 µM", "quantity": "inhibition", "value": "1.9%"}
{"SMILES": "CC/C(=N\\NC(=O)NCc1cccc(O)c1)c1ccc(O)c(C)c1O", "read-out": "enzyme activity", "mode": "inhibitor", "concentration": "0.1 µM", "quantity": "inhibition", "value": "-2.7%"}
{"SMILES": "Cc1c[nH]c2nccc(Oc3c(F)cc(Nc4cc(Cl)nc(N)n4)cc3F)c12", "read-out": "cell-free assay", "technique": "competition with immobilised ligand", "concentration": "0.1 µM", "quantity": "remaining binding", "value": "90%"}
{"SMILES": "Cc1sc(C(=O)NC2COC2)cc1-n1cc(NC(=O)Nc2c(F)cccc2Cl)cn1", "read-out": "enzyme activity", "mode": "inhibitor", "concentration": "10 µM", "quantity": "remaining activity", "value": "107%"}
{"SMILES": "COc1cc(/C=C/C(=O)CC(=O)/C=C/c2ccc(O)c(OC)c2)ccc1O", "read-out": "enzyme activity", "mode": "inhibitor", "concentration": "1 µM", "quantity": "activity vs control", "value": "94%"}
{"SMILES": "CCC1(CC)NC(=O)c2c(c3ccc(Cl)c(Cl)c3n2C)C1C#N (stereo not shown)", "read-out": "thermal stability", "technique": "DSF", "concentration": "10 µM", "quantity": "ΔTm", "value": "0 °C"}
{"SMILES": "Cc1ccc(NC(=O)c2ccc(CN3CCN(C)CC3)cc2)cc1Nc1nc(-c2cccnc2)cs1", "read-out": "cell-free assay", "concentration": "0.5 µM", "quantity": "remaining signal", "value": "103%"}
{"SMILES": "COc1cc2ncnc(Nc3ccc(Oc4ccccc4)cc3C)c2cc1OC", "read-out": "enzyme activity", "mode": "inhibitor", "concentration": "1 µM", "quantity": "inhibition", "value": "5%"}
{"SMILES": "N#CC(=C(N)Sc1ccc(N)cc1)c1ccccc1C(F)(F)F", "read-out": "cell-free assay", "concentration": "0.5 µM", "quantity": "remaining signal", "value": "116%"}
{"SMILES": "Cn1c(=O)n(-c2ccc(C(C)(C)C#N)cc2)c2c3cc(-c4cnc5ccccc5c4)ccc3ncc21", "read-out": "enzyme activity", "mode": "inhibitor", "concentration": "10 µM", "quantity": "remaining activity", "value": "106%"}
{"SMILES": "Nc1ncnc2occ(-c3ccc(NC(=O)Nc4cc(C(F)(F)F)ccc4F)cc3)c12", "read-out": "cell-free assay", "mode": "inhibitor", "concentration": "20 µM", "quantity": "remaining signal", "value": "100%"}
{"SMILES": "FC(F)(F)Oc1cccc(-c2cnc3ccc(-c4ccncc4)nn23)c1", "read-out": "enzyme activity", "mode": "inhibitor", "technique": "radiometric", "concentration": "5 µM", "quantity": "activity vs control", "value": "82%"}
{"SMILES": "Cc1nc(Cc2cccc(C(F)(F)F)c2)sc1-c1ccc(C(N)=O)nc1", "read-out": "cell-free assay", "technique": "competition with immobilised ligand", "concentration": "1 µM", "quantity": "remaining binding", "value": "96%"}
{"SMILES": "CC(C)(C)c1nc2c(s1)c1nc(N)ncc1c1ccc(NS(=O)(=O)c3c(F)cccc3F)c(F)c12", "read-out": "enzyme activity", "mode": "inhibitor", "technique": "radiometric", "concentration": "1 µM", "quantity": "remaining activity", "value": "84%"}
{"SMILES": "Cn1c2c(c3ccc(Cl)c(Cl)c31)C(C#N)C1(CCNCC1)NC2=O (racemic)", "read-out": "thermal stability", "technique": "DSF", "concentration": "10 µM", "quantity": "ΔTm", "value": "0.5 °C"}
{"SMILES": "COc1cc(Nc2c(C#N)cnc3cc(OCCCN4CCN(C)CC4)c(OC)cc23)c(Cl)cc1Cl", "read-out": "cell-free assay", "concentration": "0.5 µM", "quantity": "remaining signal", "value": "98.9%"}
{"SMILES": "Cn1nc(C(=O)NCc2ccc(C(=O)O)cc2)cc1-c1ccc2[nH]ccc2c1", "read-out": "cell-free assay", "technique": "competition with immobilised ligand", "concentration": "0.1 µM", "quantity": "remaining binding", "value": "94%"}
{"SMILES": "CCN1CCN(Cc2ccc(NC(=O)c3ccc(C)c(/C=C/c4cnc5[nH]ccc5c4OC)c3)cc2C(F)(F)F)CC1", "read-out": "target engagement in cells", "mode": "inhibitor", "technique": "chemoproteomics", "cells": "A-375", "concentration": "0.5 µM", "quantity": "inhibition", "value": "-18.7%"}
{"SMILES": "Cn1c2c(Cl)c(Cl)ccc2c2cc[nH]c(=O)c21", "read-out": "thermal stability", "technique": "DSF", "concentration": "10 µM", "quantity": "ΔTm", "value": "-0.4 °C"}
{"SMILES": "CCC(=O)N[C@@H]1CC[C@H](C(=O)N(C)c2ccc(-c3nc4ccccc4o3)cc2)C1", "read-out": "cell-free assay", "technique": "competition with immobilised ligand", "concentration": "1 µM", "quantity": "remaining binding", "value": "100%"}
{"SMILES": "CC(C)(C)C(=O)c1sc(NC2CCCCC2)nc1N", "read-out": "enzyme activity", "mode": "inhibitor", "concentration": "10 µM", "quantity": "remaining activity", "value": "73%"}
{"SMILES": "N#CC(c1ccnc(NCCc2cccnc2)n1)c1nc2ccccc2s1 (stereo not shown)", "read-out": "enzyme activity", "mode": "inhibitor", "concentration": "0.5 µM", "quantity": "remaining activity", "value": "99.4%"}
{"SMILES": "Nc1cnc(N2CCc3cc(S(=O)(=O)Nc4c(F)cc(Cl)cc4F)cc(N4CCCC4=O)c32)nc1", "read-out": "cell-free assay", "technique": "competition with immobilised ligand", "concentration": "1 µM", "quantity": "remaining binding", "value": "91%"}
{"SMILES": "CC(C)(O)[C@H]1CC[C@H](Nc2ccc3ncc(-c4cccc(C(F)(F)F)c4)n3n2)CC1", "read-out": "enzyme activity", "mode": "inhibitor", "concentration": "1 µM", "quantity": "remaining activity", "value": "94%"}
{"SMILES": "C[C@H](c1ccc(F)cc1)N(Cc1cccc(C(=O)O)c1)C(=O)c1cnc2ccccc2c1", "read-out": "cell-free assay", "technique": "competition with immobilised ligand", "concentration": "1 µM", "quantity": "remaining binding", "value": "100%"}
{"SMILES": "CCN1CCC2(CC1)NC(=O)c1c(c3ccc(Cl)c(Cl)c3n1C)C2C#N (racemic)", "read-out": "thermal stability", "technique": "DSF", "concentration": "10 µM", "quantity": "ΔTm", "value": "0 °C"}
{"SMILES": "Cc1cc(NC(=O)c2cccc(S(F)(F)(F)(F)F)c2)cc(-n2ccn3nc(-c4cccnc4)cc23)c1", "read-out": "cell-free assay", "technique": "competition with immobilised ligand", "concentration": "1 µM", "quantity": "remaining binding", "value": "86.8%"}
{"SMILES": "COc1cc(Nc2cnc(C#N)c(O[C@H](C)CN(C)C)n2)ncc1-c1cnn(C)c1", "read-out": "enzyme activity", "mode": "inhibitor", "technique": "radiometric", "concentration": "1 µM", "quantity": "remaining activity", "value": "96%"}
{"SMILES": "CN(c1ccnc(CNc2nc(Nc3ccc4c(c3)CC(=O)N4)ncc2C(F)(F)F)n1)S(C)(=O)=O", "read-out": "cell-free assay", "technique": "competition with immobilised ligand", "concentration": "1 µM", "quantity": "remaining binding", "value": "96%"}
{"SMILES": "Cn1c2c(Cl)c(Cl)ccc2c2cn[nH]c(=O)c21", "read-out": "thermal stability", "technique": "DSF", "concentration": "10 µM", "quantity": "ΔTm", "value": "0.1 °C"}
